Legend:
[1] = test system: microRNA 21; assay: (§1) Selectivity index, ratio of Kd for 5'-FAM/3'-DAB-labeled UGUCGGGUAGCUUAUCAGACUGAUGUUGACUGUUGAAUCUCAUGGCAACACCAGUCGAUGGGCUGUCUGACA pre-miRNA-21 (unknown origin) in presence of double stranded 15-mer 5'-CGTTTTTATTTTTGC-3' DNA to Kd for 5'-FAM/3'-DAB-labeled UGUCGGGUAGCUUAUCAGACUGAUGUUGACUGUUGAAUCUCAUGGCAACACCAGUCGAUGGGCUGUCUGACA pre-miRNA-21 (unknown origin); assay type: nucleic-acid assay
[2] = test system: microRNA 21; assay: as §1, with “tRNA” for “double stranded 15-mer 5'-CGTTTTTATTTTTGC-3' DNA”; assay type: nucleic-acid assay
[3] = target: microRNA 21; assay: Binding affinity to 5'-FAM/3'-DAB-labeled UGUCGGGUAGCUUAUCAGACUGAUGUUGACUGUUGAAUCUCAUGGCAACACCAGUCGAUGGGCUGUCUGACA pre-miRNA-21 (unknown origin) assessed as dissociation constant incubated for overnight in presence of double stranded 15-mer 5'-CGTTTTTATTTTTGC-3' DNA by fluorescence based assay; assay type: nucleic-acid assay
[4] = target: microRNA 21; assay: Binding affinity to 5'-FAM/3'-DAB-labeled UGUCGGGUAGCUUAUCAGACUGAUGUUGACUGUUGAAUCUCAUGGCAACACCAGUCGAUGGGCUGUCUGACA pre-miRNA-21 (unknown origin) assessed as dissociation constant incubated for overnight by fluorescence based assay; assay type: nucleic-acid assay
[5] = target: microRNA 21; assay: Binding affinity to 5'-FAM/3'-DAB-labeled UGUCGGGUAGCUUAUCAGACUGAUGUUGACUGUUGAAUCUCAUGGCAACACCAGUCGAUGGGCUGUCUGACA pre-miRNA-21 (unknown origin) assessed as dissociation constant incubated for overnight in presence of Saccharomyces cerevisiae tRNA by fluorescence based assay; assay type: nucleic-acid assay
[6] = test system: microRNA 21; assay: Binding affinity to 5'-FAM/3'-DAB-labeled UGUCGGGUAGCUUAUCAGACUGAUGUUGACUGUUGAAUCUCAUGGCAACACCAGUCGAUGGGCUGUCUGACA pre-miRNA-21 (unknown origin) assessed as pre-miRNA-21-compound complex formation by measuring Gibbs free energy; assay type: nucleic-acid assay
Outline: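 ΔG°T obtained from the fluorescence binding assay on 5′-FAM-pre-miR-21, run at several temperatures (278–308 K). Enthalpic (ΔH°) and entropic (−TΔS°) contributions are derived from these values.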

[7] = target: microRNA 21; assay: Inhibition of 5'-FAM/3'-DAB-labeled UGUCGGGUAGCUUAUCAGACUGAUGUUGACUGUUGAAUCUCAUGGCAACACCAGUCGAUGGGCUGUCUGACA pre-miRNA-21 (unknown origin) biogenesis incubated for 30 mins in presence of human recombinant dicer by FRET based assay; assay type: nucleic-acid assay
Outline: (§2)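 FRET cleavage assay on a 72-mer pre-miR-21 carrying 5′-fluorescein and 3′-dabcyl. Substrate is processed by recombinant Dicer, E. coli RNase III or MCF7 cell lysate across a range of ligand concentrations. Cleavage raises fluorescence. IC50 from duplicates over three independent experiments.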

[8] = target: microRNA 21; assay: Inhibition of 5'-FAM/3'-DAB-labeled UGUCGGGUAGCUUAUCAGACUGAUGUUGACUGUUGAAUCUCAUGGCAACACCAGUCGAUGGGCUGUCUGACA pre-miRNA-21 (unknown origin) biogenesis preincubated for 30 mins followed by MCF7 cell lysate addition and measured after 1 hr by fluorescence based assay; outline: as §2
[9] = target: microRNA 21; assay: Inhibition of 5'-FAM/3'-DAB-labeled UGUCGGGUAGCUUAUCAGACUGAUGUUGACUGUUGAAUCUCAUGGCAACACCAGUCGAUGGGCUGUCUGACA pre-miRNA-21 (unknown origin) biogenesis preincubated for 30 mins followed by Escherichia coli RNase III addition and measured after 1 hr by fluorescence based assay; assay type: nucleic-acid assay; outline: as §2

## NC[C@@H]1O[C@H](O[C@H]2[C@@H](O)[C@H](O[C@@H]3[C@@H](O)[C@H](N)C[C@H](N)[C@H]3O[C@H]3O[C@H](CN)[C@@H](O)[C@H](O)[C@H]3N)O[C@@H]2CO)[C@H](N)[C@@H](O)[C@@H]1O [FRAMYCETIN]
[1]
  Ratio: 1.4
[2]
  Ratio: 1
[3]
  Kd: 1950 nM
[4]
  Kd: 1390 nM
[5]
  Kd: 1420 nM

## CC(=O)Nc1nc(-c2cccc(NC(=O)CCC(=O)N[C@@H](Cc3cn(C[C@H]4O[C@@H](O[C@@H]5[C@@H](O)[C@H](N)C[C@H](N)[C@H]5O[C@H]5O[C@H](CN)[C@@H](O)[C@H](O)[C@H]5N)[C@H](O)[C@@H]4O[C@H]4O[C@@H](CN)[C@@H](O)[C@H](O)[C@H]4N)nn3)C(=O)N[C@@H](Cc3c[nH]cn3)C(N)=O)c2)cs1
[1]
  Ratio: 1.6
[2]
  Ratio: 1
[6]
  deltaG: -41.5 kJ/mol
[3]
  Kd: 80.9 nM
[7]
  IC50: < 5 µM
[4]
  Kd: 50.3 nM
[5]
  Kd: 50.4 nM

## C[C@H](NC(=O)[C@H](Cc1cn(C[C@H]2O[C@@H](O[C@@H]3[C@@H](O)[C@H](N)C[C@H](N)[C@H]3O[C@H]3O[C@H](CN)[C@@H](O)[C@H](O)[C@H]3N)[C@H](O)[C@@H]2O[C@H]2O[C@@H](CN)[C@@H](O)[C@H](O)[C@H]2N)nn1)NC(=O)CCC(=O)NCCn1ccc(=O)[nH]c1=O)C(N)=O
[1]
  Ratio: 2.3
[2]
  Ratio: 1.3
[3]
  Kd: 1460 nM
[4]
  Kd: 641 nM
[5]
  Kd: 807 nM

## NC[C@@H]1O[C@H](O[C@H]2[C@@H](O)[C@H](O[C@@H]3[C@@H](O)[C@H](N)C[C@H](N)[C@H]3O[C@H]3O[C@H](CN)[C@@H](O)[C@H](O)[C@H]3N)O[C@@H]2Cn2cc(CCC(=O)Nc3cccc(-c4csc(NC(=O)[C@@H](N)Cc5c[nH]cn5)n4)c3)nn2)[C@H](N)[C@@H](O)[C@@H]1O
[1]
  Ratio: 1.3
[2]
  Ratio: 1
[8]
  IC50: 3.1 µM
[9]
  IC50: 1260 nM
[3]
  Kd: 171 nM
[7]
  IC50: < 5 µM
[4]
  Kd: 128 nM
[5]
  Kd: 134 nM

## CC(=O)Nc1nc(-c2cccc(NC(=O)CCC(=O)N[C@@H](Cc3cn(C[C@H]4O[C@@H](O[C@@H]5[C@@H](O)[C@H](N)C[C@H](N)[C@H]5O[C@H]5O[C@H](CN)[C@@H](O)[C@H](O)[C@H]5N)[C@H](O)[C@@H]4O[C@H]4O[C@@H](CN)[C@@H](O)[C@H](O)[C@H]4N)nn3)C(=O)N[C@@H](C)C(N)=O)c2)cs1
[1]
  Ratio: 1.4
[2]
  Ratio: 1.1
[3]
  Kd: 187 nM
[4]
  Kd: 133 nM
[5]
  Kd: 151 nM

## Cc1ccc(C(=O)Nc2nc(-c3cccc(NC(=O)CCC(=O)N[C@@H](Cc4cn(C[C@H]5O[C@@H](O[C@@H]6[C@@H](O)[C@H](N)C[C@H](N)[C@H]6O[C@H]6O[C@H](CN)[C@@H](O)[C@H](O)[C@H]6N)[C@H](O)[C@@H]5O[C@H]5O[C@@H](CN)[C@@H](O)[C@H](O)[C@H]5N)nn4)C(=O)N[C@@H](Cc4c[nH]cn4)C(N)=O)c3)cs2)cc1
[1]
  Ratio: 1.7
[2]
  Ratio: 1
[3]
  Kd: 274 nM
[7]
  IC50: < 5 µM
[4]
  Kd: 162 nM
[5]
  Kd: 168 nM

## Cc1ccc(C(=O)Nc2nc(-c3cccc(NC(=O)CCC(=O)N[C@@H](Cc4cn(C[C@H]5O[C@@H](O[C@@H]6[C@@H](O)[C@H](N)C[C@H](N)[C@H]6O[C@H]6O[C@H](CN)[C@@H](O)[C@H](O)[C@H]6N)[C@H](O)[C@@H]5O[C@H]5O[C@@H](CN)[C@@H](O)[C@H](O)[C@H]5N)nn4)C(=O)N[C@@H](CCCCN)C(N)=O)c3)cs2)cc1
[1]
  Ratio: 2.5
[2]
  Ratio: 1.2
[3]
  Kd: 877 nM
[4]
  Kd: 348 nM
[5]
  Kd: 405 nM

## Cc1ccc(C(=O)Nc2nc(-c3cccc(NC(=O)CCC(=O)N[C@@H](Cc4cn(C[C@H]5O[C@@H](O[C@@H]6[C@@H](O)[C@H](N)C[C@H](N)[C@H]6O[C@H]6O[C@H](CN)[C@@H](O)[C@H](O)[C@H]6N)[C@H](O)[C@@H]5O[C@H]5O[C@@H](CN)[C@@H](O)[C@H](O)[C@H]5N)nn4)C(=O)N[C@@H](C)C(N)=O)c3)cs2)cc1
[1]
  Ratio: 2
[2]
  Ratio: 1.3
[3]
  Kd: 261 nM
[7]
  IC50: < 5 µM
[4]
  Kd: 128 nM
[5]
  Kd: 170 nM

## CC(=O)Nc1nc(-c2cccc(NC(=O)CCC(=O)N[C@@H](Cc3cn(C[C@H]4O[C@@H](O[C@@H]5[C@@H](O)[C@H](N)C[C@H](N)[C@H]5O[C@H]5O[C@H](CN)[C@@H](O)[C@H](O)[C@H]5N)[C@H](O)[C@@H]4O[C@H]4O[C@@H](CN)[C@@H](O)[C@H](O)[C@H]4N)nn3)C(=O)N[C@@H](CCCCN)C(N)=O)c2)cs1
[1]
  Ratio: 1.9
[2]
  Ratio: 1
[6]
  deltaG: -41.5 kJ/mol
[3]
  Kd: 95.7 nM
[7]
  IC50: < 5 µM
[4]
  Kd: 50.7 nM
[5]
  Kd: 51 nM
